Laboratory results from ChEMBL document CHEMBL2086318, “Synthesis and in vitro antimycobacterial activity of 2-methoxybenzanilides and their thioxo analogues” (Eur J Med Chem, 2012).
Converted amounts (≈) assume the structure as drawn.

Experiments:
Assay type in all cases: functional
Mycobacterium kansasii [1] = experiment: Antimycobacterial activity against Mycobacterium kansasii My 6509/96 clinical isolate after 7 days by micromethod; conditions: My 6509/96, 168 h
[2] = tested on: Mycobacterium tuberculosis; experiment: Antimycobacterial activity against Mycobacterium tuberculosis My 331/88 after 21 days by micromethod; conditions: My 331/88, 504 h
Procedure, shortened: (§1)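 MIC by micromethod at 37 °C, read after 14 and 21 days. Inocula were M. tuberculosis My 331/88 at 10^-3 dilution and M. avium My 330/88 at 10^-5 dilution. Compounds added in DMSO across 1000, 500, 250, 125, 62.5, 32, 16, 8, 4, 2, 1 and 0.5; isoniazid standard in sterile water. MIC taken as the lowest concentration inhibiting growth.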

Mycobacterium avium [3] = experiment: Antimycobacterial activity against Mycobacterium avium My 330/88 after 14 days by micromethod; conditions: My 330/88, 336 h
Mycobacterium avium [4] = experiment: Antimycobacterial activity against Mycobacterium avium My 330/88 after 21 days by micromethod; conditions: My 330/88, 504 h
Mycobacterium kansasii [5] = experiment: Antimycobacterial activity against Mycobacterium kansasii My 235/80 after 21 days by micromethod; conditions: My 235/80, 504 h
Mycobacterium kansasii [6] = experiment: Antimycobacterial activity against Mycobacterium kansasii My 6509/96 clinical isolate after 21 days by micromethod; conditions: My 6509/96, 504 h
Mycobacterium kansasii [7] = experiment: Antimycobacterial activity against Mycobacterium kansasii My 235/80 after 7 days by micromethod; conditions: My 235/80, 168 h
Mycobacterium kansasii [8] = experiment: Antimycobacterial activity against Mycobacterium kansasii My 235/80 after 14 days by micromethod; conditions: My 235/80, 336 h
Mycobacterium kansasii [9] = experiment: Antimycobacterial activity against Mycobacterium kansasii My 6509/96 clinical isolate after 14 days by micromethod; conditions: My 6509/96, 336 h
[10] = tested on: Mycobacterium tuberculosis; experiment: Antimycobacterial activity against Mycobacterium tuberculosis My 331/88 after 14 days by micromethod; conditions: My 331/88, 336 h; procedure, shortened: as §1

COc1cc(Cl)ccc1C(=S)Nc1cccc(Br)c1
MIC (Mycobacterium kansasii [1]): 125 µM (≈ 44.6 µg/mL)
MIC [2]: 32 µM (≈ 11.4 µg/mL)
MIC (Mycobacterium avium [3]): 125 µM (≈ 44.6 µg/mL)
MIC (Mycobacterium avium [4]): 125 µM (≈ 44.6 µg/mL)
MIC (Mycobacterium kansasii [5]): 125 µM (≈ 44.6 µg/mL)
MIC (Mycobacterium kansasii [6]): 125 µM (≈ 44.6 µg/mL)
MIC (Mycobacterium kansasii [7]): 125 µM (≈ 44.6 µg/mL)
MIC (Mycobacterium kansasii [8]): 125 µM (≈ 44.6 µg/mL)
MIC (Mycobacterium kansasii [9]): 125 µM (≈ 44.6 µg/mL)
MIC [10]: 32 µM (≈ 11.4 µg/mL)

COc1cc(Cl)ccc1C(=O)Nc1ccc(Cl)cc1
MIC (Mycobacterium kansasii [1]): 8 µM (≈ 2.37 µg/mL)
MIC [2]: 125 µM (≈ 37 µg/mL)
MIC (Mycobacterium avium [3]): 8 µM (≈ 2.37 µg/mL)
MIC (Mycobacterium avium [4]): 32 µM (≈ 9.48 µg/mL)
MIC (Mycobacterium kansasii [5]): 62.5 µM (≈ 18.5 µg/mL)
MIC (Mycobacterium kansasii [6]): 62.5 µM (≈ 18.5 µg/mL)
MIC (Mycobacterium kansasii [7]): 8 µM (≈ 2.37 µg/mL)
MIC (Mycobacterium kansasii [8]): 16 µM (≈ 4.74 µg/mL)
MIC (Mycobacterium kansasii [9]): 16 µM (≈ 4.74 µg/mL)
MIC [10]: 125 µM (≈ 37 µg/mL)

COc1cc(Cl)ccc1C(=O)Nc1ccc([N+](=O)[O-])cc1
MIC (Mycobacterium kansasii [1]): 125 µM (≈ 38.3 µg/mL)
MIC [2]: 250 µM (≈ 76.7 µg/mL)
MIC (Mycobacterium avium [3]): 250 µM (≈ 76.7 µg/mL)
MIC (Mycobacterium avium [4]): 250 µM (≈ 76.7 µg/mL)
MIC (Mycobacterium kansasii [5]): 250 µM (≈ 76.7 µg/mL)
MIC (Mycobacterium kansasii [6]): 125 µM (≈ 38.3 µg/mL)
MIC (Mycobacterium kansasii [7]): 125 µM (≈ 38.3 µg/mL)
MIC (Mycobacterium kansasii [8]): 250 µM (≈ 76.7 µg/mL)
MIC (Mycobacterium kansasii [9]): 125 µM (≈ 38.3 µg/mL)
MIC [10]: 250 µM (≈ 76.7 µg/mL)

COc1ccc(Cl)cc1C(=S)Nc1ccc(Cl)cc1
MIC (Mycobacterium kansasii [1]): 16 µM (≈ 5 µg/mL)
MIC [2]: 16 µM (≈ 5 µg/mL)
MIC (Mycobacterium avium [3]): 32 µM (≈ 9.99 µg/mL)
MIC (Mycobacterium avium [4]): 32 µM (≈ 9.99 µg/mL)
MIC (Mycobacterium kansasii [5]): 62.5 µM (≈ 19.5 µg/mL)
MIC (Mycobacterium kansasii [6]): 32 µM (≈ 9.99 µg/mL)
MIC (Mycobacterium kansasii [7]): 8 µM (≈ 2.5 µg/mL)
MIC (Mycobacterium kansasii [8]): 32 µM (≈ 9.99 µg/mL)
MIC (Mycobacterium kansasii [9]): 16 µM (≈ 5 µg/mL)
MIC [10]: 16 µM (≈ 5 µg/mL)

COc1ccc(Cl)cc1C(=S)Nc1cccc(Cl)c1
MIC (Mycobacterium kansasii [1]): 16 µM (≈ 5 µg/mL)
MIC [2]: 16 µM (≈ 5 µg/mL)
MIC (Mycobacterium avium [3]): 32 µM (≈ 9.99 µg/mL)
MIC (Mycobacterium avium [4]): 32 µM (≈ 9.99 µg/mL)
MIC (Mycobacterium kansasii [5]): 16 µM (≈ 5 µg/mL)
MIC (Mycobacterium kansasii [6]): 32 µM (≈ 9.99 µg/mL)
MIC (Mycobacterium kansasii [7]): 8 µM (≈ 2.5 µg/mL)
MIC (Mycobacterium kansasii [8]): 16 µM (≈ 5 µg/mL)
MIC (Mycobacterium kansasii [9]): 16 µM (≈ 5 µg/mL)
MIC [10]: 16 µM (≈ 5 µg/mL)

COc1ccc(Cl)cc1C(=O)Nc1ccc(Br)cc1
MIC (Mycobacterium kansasii [1]): 32 µM (≈ 10.9 µg/mL)
MIC [2]: 16 µM (≈ 5.45 µg/mL)
MIC (Mycobacterium avium [3]): 16 µM (≈ 5.45 µg/mL)
MIC (Mycobacterium avium [4]): 32 µM (≈ 10.9 µg/mL)
MIC (Mycobacterium kansasii [5]): 62.5 µM (≈ 21.3 µg/mL)
MIC (Mycobacterium kansasii [6]): 62.5 µM (≈ 21.3 µg/mL)
MIC (Mycobacterium kansasii [7]): 62.5 µM (≈ 21.3 µg/mL)
MIC (Mycobacterium kansasii [8]): 62.5 µM (≈ 21.3 µg/mL)
MIC (Mycobacterium kansasii [9]): 62.5 µM (≈ 21.3 µg/mL)
MIC [10]: 16 µM (≈ 5.45 µg/mL)

COc1cc(Cl)ccc1C(=S)Nc1cccc([N+](=O)[O-])c1
MIC (Mycobacterium kansasii [1]): 8 µM (≈ 2.58 µg/mL)
MIC [2]: 16 µM (≈ 5.16 µg/mL)
MIC (Mycobacterium avium [3]): 16 µM (≈ 5.16 µg/mL)
MIC (Mycobacterium avium [4]): 16 µM (≈ 5.16 µg/mL)
MIC (Mycobacterium kansasii [5]): 62.5 µM (≈ 20.2 µg/mL)
MIC (Mycobacterium kansasii [6]): 32 µM (≈ 10.3 µg/mL)
MIC (Mycobacterium kansasii [7]): 32 µM (≈ 10.3 µg/mL)
MIC (Mycobacterium kansasii [8]): 32 µM (≈ 10.3 µg/mL)
MIC (Mycobacterium kansasii [9]): 16 µM (≈ 5.16 µg/mL)
MIC [10]: 8 µM (≈ 2.58 µg/mL)

COc1ccc(Cl)cc1C(=O)Nc1cccc(Cl)c1
MIC (Mycobacterium kansasii [1]): 125 µM (≈ 37 µg/mL)
MIC [2]: 250 µM (≈ 74 µg/mL)
MIC (Mycobacterium avium [3]): 250 µM (≈ 74 µg/mL)
MIC (Mycobacterium avium [4]): 250 µM (≈ 74 µg/mL)
MIC (Mycobacterium kansasii [5]): 250 µM (≈ 74 µg/mL)
MIC (Mycobacterium kansasii [6]): 250 µM (≈ 74 µg/mL)
MIC (Mycobacterium kansasii [7]): 62.5 µM (≈ 18.5 µg/mL)
MIC (Mycobacterium kansasii [8]): 250 µM (≈ 74 µg/mL)
MIC (Mycobacterium kansasii [9]): 250 µM (≈ 74 µg/mL)
MIC [10]: 250 µM (≈ 74 µg/mL)

COc1cc(Cl)ccc1C(=O)Nc1ccc(Br)cc1
MIC (Mycobacterium kansasii [1]): 4 µM (≈ 1.36 µg/mL)
MIC [2]: 125 µM (≈ 42.6 µg/mL)
MIC (Mycobacterium avium [3]): 8 µM (≈ 2.72 µg/mL)
MIC (Mycobacterium avium [4]): 32 µM (≈ 10.9 µg/mL)
MIC (Mycobacterium kansasii [5]): 32 µM (≈ 10.9 µg/mL)
MIC (Mycobacterium kansasii [6]): 32 µM (≈ 10.9 µg/mL)
MIC (Mycobacterium kansasii [7]): 4 µM (≈ 1.36 µg/mL)
MIC (Mycobacterium kansasii [8]): 8 µM (≈ 2.72 µg/mL)
MIC (Mycobacterium kansasii [9]): 8 µM (≈ 2.72 µg/mL)
MIC [10]: 62.5 µM (≈ 21.3 µg/mL)

COc1cc(Cl)ccc1C(=O)Nc1ccc(Cl)c(Cl)c1
MIC (Mycobacterium kansasii [1]): 125 µM (≈ 41.3 µg/mL)
MIC [2]: 125 µM (≈ 41.3 µg/mL)
MIC (Mycobacterium avium [3]): 125 µM (≈ 41.3 µg/mL)
MIC (Mycobacterium avium [4]): 125 µM (≈ 41.3 µg/mL)
MIC (Mycobacterium kansasii [5]): 125 µM (≈ 41.3 µg/mL)
MIC (Mycobacterium kansasii [6]): 125 µM (≈ 41.3 µg/mL)
MIC (Mycobacterium kansasii [7]): 125 µM (≈ 41.3 µg/mL)
MIC (Mycobacterium kansasii [8]): 125 µM (≈ 41.3 µg/mL)
MIC (Mycobacterium kansasii [9]): 125 µM (≈ 41.3 µg/mL)
MIC [10]: 125 µM (≈ 41.3 µg/mL)

COc1ccc(Cl)cc1C(=O)Nc1ccc([N+](=O)[O-])cc1
MIC (Mycobacterium kansasii [1]): 125 µM (≈ 38.3 µg/mL)
MIC [2]: 125 µM (≈ 38.3 µg/mL)
MIC (Mycobacterium avium [3]): 125 µM (≈ 38.3 µg/mL)
MIC (Mycobacterium avium [4]): 125 µM (≈ 38.3 µg/mL)
MIC (Mycobacterium kansasii [5]): 125 µM (≈ 38.3 µg/mL)
MIC (Mycobacterium kansasii [6]): 125 µM (≈ 38.3 µg/mL)
MIC (Mycobacterium kansasii [7]): 125 µM (≈ 38.3 µg/mL)
MIC (Mycobacterium kansasii [8]): 125 µM (≈ 38.3 µg/mL)
MIC (Mycobacterium kansasii [9]): 125 µM (≈ 38.3 µg/mL)
MIC [10]: 125 µM (≈ 38.3 µg/mL)

COc1ccc(Cl)cc1C(=O)Nc1cccc(C(F)(F)F)c1
MIC (Mycobacterium kansasii [1]): 4 µM (≈ 1.32 µg/mL)
MIC [2]: 16 µM (≈ 5.28 µg/mL)
MIC (Mycobacterium avium [3]): 125 µM (≈ 41.2 µg/mL)
MIC (Mycobacterium avium [4]): 125 µM (≈ 41.2 µg/mL)
MIC (Mycobacterium kansasii [5]): 16 µM (≈ 5.28 µg/mL)
MIC (Mycobacterium kansasii [6]): 16 µM (≈ 5.28 µg/mL)
MIC (Mycobacterium kansasii [7]): 4 µM (≈ 1.32 µg/mL)
MIC (Mycobacterium kansasii [8]): 4 µM (≈ 1.32 µg/mL)
MIC (Mycobacterium kansasii [9]): 4 µM (≈ 1.32 µg/mL)
MIC [10]: 4 µM (≈ 1.32 µg/mL)

COc1ccc(Cl)cc1C(=O)Nc1cccc(Br)c1
MIC (Mycobacterium kansasii [1]): 62.5 µM (≈ 21.3 µg/mL)
MIC [2]: 125 µM (≈ 42.6 µg/mL)
MIC (Mycobacterium avium [3]): 62.5 µM (≈ 21.3 µg/mL)
MIC (Mycobacterium avium [4]): 62.5 µM (≈ 21.3 µg/mL)
MIC (Mycobacterium kansasii [5]): 62.5 µM (≈ 21.3 µg/mL)
MIC (Mycobacterium kansasii [6]): 62.5 µM (≈ 21.3 µg/mL)
MIC (Mycobacterium kansasii [7]): 62.5 µM (≈ 21.3 µg/mL)
MIC (Mycobacterium kansasii [8]): 62.5 µM (≈ 21.3 µg/mL)
MIC (Mycobacterium kansasii [9]): 62.5 µM (≈ 21.3 µg/mL)
MIC [10]: 125 µM (≈ 42.6 µg/mL)
